The subject of assay [1] is B16. Nature of the assay: Cytotoxicity against mouse B16 cells […] by MTT assay. In kind it is functional, cell-based. (In general: Tetrazolium dyes change colour on reduction, which living cells bring about.)
The test system of assay [2] is HeLa. Nature of the assay: Cytotoxicity against human HeLa cells […] by MTT assay. In kind it is functional, cell-based. In a few lines: (§1)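 Cells (1 × 10⁴/ml) in RPMI-1640 were cultured 24 h at 37 °C in 5% CO₂. Medium was then renewed with compound (final 0.1–200 µM) and cells grown a further 48 h. MTT was added for 4 h, residues dissolved in DMSO and absorbance read. I% = (C − T)/C. IC50 is given as mean ± SD, n = 6.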

In assay [3] the test system is Bel-7402. Nature of the assay: Cytotoxicity against human Bel7402 cells […] by MTT assay. In kind it is functional, cell-based. In short, it runs like this:
as §1

Assay [4] has as its system HepG2. Nature of the assay: Cytotoxicity against human HepG2 cells […] by MTT assay. In kind it is functional, cell-based. In a few lines: as §1
In assay [5] the test system is CCRF S-180. Put plainly: Antitumor activity against mouse S180 cells transplanted in ICR mouse assessed as inhibition of tumor weight at 8.9 umol/kg, ip. In kind it is functional. The note with it: CCRF S-180, ip. In a few lines:
(§2)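 S180 ascites cells, serially passaged weekly in mice, were implanted subcutaneously (1 × 10⁷ viable cells in NS) in the right axilla of male ICR mice aged 10–12 weeks. After 24 h, mice were randomized (10/group) and dosed ip daily with 8.9 µmol/kg in 0.2 ml NS for 7 days. Tumours were weighed 24 h after the last dose. Inhibition = [1 − Tw/Cw] × 100.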

The subject of assay [6] is K562. Nature of the assay: Cytotoxicity against human K562 cells […] by MTT assay. In kind it is functional, cell-based. In a few lines: as §1
Assay [7] has as its system CCRF S-180. Nature of the assay: Antitumor activity against mouse S180 cells transplanted in ICR mouse assessed as inhibition of tumor weight. In kind it is functional, cell-based. In a few lines: as §2
Assay [8] concerns CCRF S-180. Put plainly: Antitumor activity against mouse S180 cells transplanted in ICR mouse assessed as inhibition of tumor weight at 0.89 umol/kg, ip. In kind it is functional. Particulars: CCRF S-180, ip.
Assay [9] has as its system CCRF S-180. Nature of the assay: Antitumor activity against mouse S180 cells transplanted in ICR mouse assessed as inhibition of tumor weight at 89 umol/kg, ip. The note with it: CCRF S-180, ip. In kind it is functional.
For assay [10], the system named is Calf thymus DNA. Nature of the assay: Binding affinity to calf thymus DNA assessed as induction of hypochromatic effect by spectrophotometry. In kind it is nucleic-acid assay. Particulars: Bos taurus. In short, it runs like this:
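UV absorption spectra (220–400 nm) were recorded in PBS for CT DNA (final 240 µM), alone and with test compound at final concentrations of 27, 54, 81 and 108 µM. Hypochromicity and wavelength shift were assessed.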

Assay [11] concerns Calf thymus DNA. Put plainly: Binding affinity to calf thymus DNA assessed as decrease in fluorescence intensity at 8 to 72 uM by fluorescence spectroscopy. In kind it is nucleic-acid assay. Particulars: Bos taurus.
Assay [12] relates to Calf thymus DNA. Nature of the assay: Binding affinity to calf thymus DNA assessed as increase in viscosity. In kind it is nucleic-acid assay. The note with it: Bos taurus. In a few lines: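 An Ostwald viscometer was held at 28 °C in phosphate buffer, with compound/DNA ratios of 0–0.36. Flow times were taken after 5 min of thermal equilibration. η = (t − t₀)/t₀, and data were plotted as (η/η₀)^1/3 versus binding ratio.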

In assay [13] the test system is Calf thymus DNA. Nature of the assay: Binding affinity to calf thymus DNA assessed as change in melting temperature. Particulars: Bos taurus. In kind it is nucleic-acid assay. In short, it runs like this: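 Thermal denaturation used CT DNA (100 µM) with test compound (18 µM) in PBS, pH 7.4, at a compound/DNA ratio of 0.18. Temperature was raised at 1 °C/min while absorbance at 260 nm was monitored.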

Active and inactive are the calls of the source. The calls are words filed in the database; no cut-off is given here.

Usually IC50 stands for the concentration needed to halve the response being measured. The low end stands for inhibition by little substance, the high end for a need for much substance. As usually defined, the inhibition in vivo is the change of the read-out against control, counted positive when it falls. On to `O=C(OCc1ccccc1)c1cc2c([nH]c3ccccc32)c(CCN[C@@H](Cc2c[nH]c3ccccc23)C(=O)OCc2ccccc2)n1`, for which the IC50 in assay [1] amounted to 20.7 µM; in assay [2], 59.5 µM; in assay [3], 39 µM; in [4] it was 60 µM; in assay [6] it was 14.9 µM. The inhibition in vivo at 8.9 µmol/kg in assay [5] was determined as 22.2%.

On to `O=C(NCCCC[C@H](NCCc1nc(C(=O)OCc2ccccc2)cc2c1[nH]c1ccccc12)C(=O)OCc1ccccc1)OCc1ccccc1`, for which the IC50 in [1] turned out to be 49.4 µM; in assay [2], 33.9 µM; in [3], 14.9 µM; in [4], 36.3 µM; in assay [6], 15.4 µM. The inhibition in vivo at 8.9 µmol/kg in [5] worked out at 28.9%.

As to `O=C(OCc1ccccc1)c1cc2c([nH]c3ccccc32)c(CCN[C@@H](Cc2ccc(O)cc2)C(=O)OCc2ccccc2)n1`, the IC50 in [1] was 24.5 µM; in assay [2], 16.7 µM; in assay [3] it was 23.7 µM; in [4], over 100 µM; in [6], 18.9 µM. Further, the inhibition in vivo at 8.9 µmol/kg in assay [5] amounted to 31.7%.

For the compound `O=C(OCc1ccccc1)c1cc2c([nH]c3ccccc32)c(CCN[C@@H](Cc2ccccc2)C(=O)OCc2ccccc2)n1`, the IC50 was 28.1 µM in [1]; over 100 µM in assay [2]; over 100 µM in assay [3]; over 100 µM in assay [4]; over 100 µM in assay [6]. Also, the inhibition in vivo at 8.9 µmol/kg in [5] stood at 6.6%.

Consider `O=C(CNCCc1nc(C(=O)OCc2ccccc2)cc2c1[nH]c1ccccc12)OCc1ccccc1`, for which the IC50 in [1] was found to be 75.4 µM; in assay [2], 26.8 µM; in [3] it was 53.2 µM; in [4], 50 µM; in assay [6] it was 47.1 µM. For the same compound, the inhibition in vivo at 8.9 µmol/kg in assay [5] came out at 3.5%.

As for `C[C@@H](O)[C@H](NCCc1nc(C(=O)OCc2ccccc2)cc2c1[nH]c1ccccc12)C(=O)OCc1ccccc1`, the IC50 is 38.4 µM in [1]; 15.2 µM in [2]; over 100 µM in assay [3]; 26 µM in assay [4]; 38.3 µM in assay [6]. The inhibition in vivo at 8.9 µmol/kg in assay [5] amounted to 34.8%.

For the compound `C[C@H](NCCc1nc(C(=O)OCc2ccccc2)cc2c1[nH]c1ccccc12)C(=O)OCc1ccccc1`, the IC50 is 20.5 µM in assay [1]; 76.4 µM in assay [2]; 100 µM in [3]; over 100 µM in assay [4]; 48.2 µM in assay [6]. For the same compound, the inhibition in vivo at 8.9 µmol/kg in assay [5] stood at 22%.

As to `O=C(CC[C@H](NCCc1nc(C(=O)OCc2ccccc2)cc2c1[nH]c1ccccc12)C(=O)OCc1ccccc1)OCc1ccccc1`, the IC50 in [1] was 66.4 µM; in assay [2], 54.9 µM; in [3], over 100 µM; in [4] it was 63.1 µM; in assay [6], 18.5 µM. Further, in [5], the inhibition in vivo at 8.9 µmol/kg is 29.4%.

Turning to `CSCC[C@H](NCCc1nc(C(=O)OCc2ccccc2)cc2c1[nH]c1ccccc12)C(=O)OCc1ccccc1`, the IC50 in assay [1] came to 61.1 µM; in assay [2], 28.8 µM; in assay [3], 25.8 µM; in assay [4], 18.7 µM; in [6] it was 13.5 µM. For the same compound, the inhibition in vivo at 8.9 µmol/kg in assay [5] is 15.3%.

Consider `O=C(C[C@H](NCCc1nc(C(=O)OCc2ccccc2)cc2c1[nH]c1ccccc12)C(=O)OCc1ccccc1)OCc1ccccc1`, for which the IC50 in assay [1] was 11.1 µM; in assay [2], over 100 µM; in assay [3] it was 60.3 µM; in assay [4] it was over 100 µM; in assay [6], over 100 µM. In addition, the Activity result in [7] was “Dose-dependent effect”. Besides, the inhibition in vivo at 8.9 µmol/kg in [5] was 56.1%. The inhibition in vivo at 0.89 µmol/kg in assay [8] stood at 40.6%. For the same compound, the inhibition in vivo at 89 µmol/kg in assay [9] turned out to be 73.5%.

In the case of `CC(C)C[C@H](NCCc1nc(C(=O)OCc2ccccc2)cc2c1[nH]c1ccccc12)C(=O)OCc1ccccc1`, the IC50 in [1] was 50.2 µM; in assay [2], 22.5 µM; in assay [3], 43.5 µM; in [4], 25.2 µM; in [6] it was 21.5 µM. The Activity in assay [10] was 53%; in assay [12] it was “Dose-dependent effect”. In assay [11], the result was Active. Also, in assay [5], the inhibition in vivo at 8.9 µmol/kg came out at 50.9%. Besides, in [13], the Tm came out at 13.8 °C.

Take `O=C(OCc1ccccc1)c1cc2c([nH]c3ccccc32)c(CCN[C@@H](Cc2c[nH]cn2)C(=O)OCc2ccccc2)n1`: the IC50 was 60 µM in assay [1]; 63.6 µM in [2]; 36.9 µM in [3]; over 100 µM in assay [4]; 14.4 µM in assay [6]. The Activity result in assay [7] is “Dose-dependent effect”. In addition, in [5], the inhibition in vivo at 8.9 µmol/kg came to 35.4%. In assay [8], the inhibition in vivo at 0.89 µmol/kg came out at 6.3%. Besides, the inhibition in vivo at 89 µmol/kg in assay [9] was 60.7%.

With `O=C(OCc1ccccc1)c1cc2c([nH]c3ccccc32)c(CCN[C@@H](CO)C(=O)OCc2ccccc2)n1`, the IC50 in assay [1] was 60.3 µM; in assay [2], 20.3 µM; in assay [3], 54.6 µM; in assay [4], 19.9 µM; in assay [6], 19.7 µM. In addition, in [5], the inhibition in vivo at 8.9 µmol/kg came to 36.7%.

Consider `CC(C)[C@H](NCCc1nc(C(=O)OCc2ccccc2)cc2c1[nH]c1ccccc12)C(=O)OCc1ccccc1`, for which the IC50 in assay [1] came out at 28.8 µM; in assay [2] it was 25.5 µM; in assay [3], 20.3 µM; in assay [4], 29.2 µM; in assay [6], 20.9 µM. Besides, the inhibition in vivo at 8.9 µmol/kg in assay [5] amounted to 34%.

Consider `NC(=O)CC[C@H](NCCc1nc(C(=O)OCc2ccccc2)cc2c1[nH]c1ccccc12)C(=O)OCc1ccccc1`, for which the IC50 in assay [1] was 42.5 µM; in assay [2], 71 µM; in assay [3], 81.3 µM; in assay [4], 35.9 µM; in [6], over 100 µM. In addition, the inhibition in vivo at 8.9 µmol/kg in assay [5] was -5.3%.

Turning to `CC[C@H](C)[C@H](NCCc1nc(C(=O)OCc2ccccc2)cc2c1[nH]c1ccccc12)C(=O)OCc1ccccc1`, the IC50 was 19.2 µM in assay [1]; over 100 µM in [2]; over 100 µM in assay [3]; over 100 µM in assay [4]; over 100 µM in [6]. Further, the inhibition in vivo at 8.9 µmol/kg in assay [5] was 33.9%.

For the compound `Nc1ccn([C@@H]2O[C@H](CO)[C@@H](O)[C@@H]2O)c(=O)n1` [CYTARABINE], the IC50 stood at 34.2 µM in assay [3], 0.2 µM in assay [4] and 33.5 µM in [6]. In addition, the inhibition in vivo at 8.9 µmol/kg in assay [5] came to 24.3%. For the same compound, the inhibition in vivo at 0.89 µmol/kg in assay [8] was determined as 6.8%. The inhibition in vivo at 89 µmol/kg in [9] was 54.8%.

As for `O=C(OCc1ccccc1)c1cc2c([nH]c3ccccc32)c(CCN2CCC[C@H]2C(=O)OCc2ccccc2)n1`, the IC50 came to 71.8 µM in assay [1]; 25.8 µM in assay [2]; 52.8 µM in assay [3]; 17.1 µM in assay [4]; 20.1 µM in assay [6]. The inhibition in vivo at 8.9 µmol/kg in assay [5] was 7.1%.

`NC(=O)C[C@H](NCCc1nc(C(=O)OCc2ccccc2)cc2c1[nH]c1ccccc12)C(=O)OCc1ccccc1`: the IC50 in assay [1] was 17.1 µM; in [2], 97.2 µM; in assay [3], over 100 µM; in assay [4], over 100 µM; in assay [6], 63.6 µM. The inhibition in vivo at 8.9 µmol/kg in assay [5] came out at 14%.
